Measurements reported in ChEMBL document CHEMBL4616671, “Identification of N-Phenyl-7H-pyrrolo[2,3-d]pyrimidin-4-amine Derivatives as Novel, Potent, and Selective NF-κB Inducing Kinase (NIK) Inhibitors for the Treatment of Psoriasis” (J Med Chem, 2020).
Active and inactive are the calls of the source. No cut-off for these calls is given here.

Assays:
T-cell = experiment: Antiinflammatory activity in mouse T cells assessed as inhibition of conA-induced induced T cell proliferation at 0.4 uM incubated for 48 hrs by CCK8 assay relative to control; assay type: functional
[1] = Elimination half life in monkey liver microsomes incubated for 10 mins followed by potassium phosphate buffer addition and measured after 5 to 60 mins by LC-MS/MS analysis; assay type: ADME, Macaca mulatta, Microsome; conditions: rhesus monkey, read-out: beta t1/2
How it was run: (§1)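 Rat, dog, monkey or human liver microsomes pre-incubated with compound at 37 °C for 10 min; reaction started after pre-warming and stopped at 5, 15, 30, 60 min with chilled quench containing tolbutamide and labetalol. No-cofactor control in 100 mM potassium phosphate for 60 min. LC-MS/MS analysis; first-order fit: k = −slope, T1/2 = 0.693/k, CLint = k/microsomal protein concentration.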

Mus musculus [2] = experiment: Suppression of IMQ-induced psoriasis in ig dosed C57 mouse assessed as reduction in serum TNFalpha level administered once daily starting from day 3 post IMQ-challenge and measured 2 days post-last dose of IMQ by ELISA; assay type: functional, organism-based
How it was run: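 Psoriasis-like dermatitis induced by 5% imiquimod cream on back skin of C57 mice, q.d. for seven days. Oral (i.g.) dosing q.d. at 60 or 120 mg/kg from day 3 to study end, n = 6 per group. At end, blood held at 4 °C for 12 h, then centrifuged. Serum TNFα measured by ELISA. Mean ± SEM.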

[3] = molecular target: Mitogen-activated protein kinase kinase kinase 14 (Mus musculus) (UniProt Q9WUL6); experiment: In vivo inhibition of NIK in po dosed C57 mouse model of IMQ-induced psoriasis assessed as reduction in P52 expression in back skin administered starting from day 3 post IMQ-challenge and measured 2 days post-last dose of IMQ by Western blot analysis; assay type: functional, organism-based
How it was run: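 IMQ-induced psoriasis in C57 mice, 5% cream daily for 7 days, oral dosing 60 or 120 mg/kg from day 3. Back-skin protein extracts probed by western blot for p100 and p52; band optical density normalized to GAPDH.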

Homo sapiens [4] = species: Homo sapiens; experiment: Selectivity ratio of IC50 for human JAK3 to IC50 for human NIK
[5] = Intrinsic clearance in dog liver microsomes assessed as per mg of protein incubated for 10 mins followed by potassium phosphate buffer addition and measured after 5 to 60 mins by LC-MS/MS analysis; assay type: ADME, Canis lupus familiaris, Microsome; conditions: read-out: CLH; how it was run: as §1
[6] = Half life in Sprague-Dawley rat at 10 mg/kg, po administered via gavage by LC-MS/MS analysis; assay type: ADME, organism-based; conditions: in vivo
Mus musculus [7] = experiment: (§2) Suppression of epidermal and dermal cell proliferation in C57 mouse model of IMQ-induced psoriasis assessed as reduction in Ki67 expression in back skin psoriatic lesions at 120 mg/kg, ig administered starting from day 3 post IMQ-challenge and measured 2 days post-last dose of IMQ by immunohistochemical analysis relative to control; assay type: functional; conditions: C57, topical
How it was run: (§3)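 C57 mice given 5% imiquimod cream on back skin q.d. for seven days. Gavage q.d. at 60 or 120 mg/kg from day 3, n = 6 per group. Back-skin frozen sections (6 µm) stained for Ki67 by IHC. % Ki67+ of total cells quantified and normalized to IMQ-only model group. Two-tailed t-test, mean ± SD.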

[8] = molecular target: Mitogen-activated protein kinase kinase kinase 14 (Mus musculus) (UniProt Q9WUL6); experiment: Inhibition of NIK in mouse J774 cells assessed as reduction in LPS-induced TNFalpha mRNA level by SYBR green dye-based quantitative PCR analysis; assay type: cell-based
How it was run: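 LPS-stimulated J774 macrophages; mRNA quantified by qPCR using 4 µL cDNA plus 16 µL master mix per reaction. Mean ± SD of three biological replicates; significance by two-tailed Student's t-test against the model group.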

Mus musculus [9] = experiment: as §2, with “60” for “120”; assay type: functional; conditions: C57, topical; how it was run: as §3
[10] = Intrinsic hepatic clearance in dog; assay type: ADME, Canis lupus familiaris; conditions: in vivo
How it was run: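 Scaled from microsomal intrinsic clearance: CLint,in vitro × microsomal protein per g liver × liver weight per kg body weight.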

Mus musculus [11] = experiment: Protection against IMQ-induced dermatitis in C57 mouse model of psoriasis assessed as reduction in dermal scales at 120 mg/kg, ig administered once daily starting from day 3 post IMQ-challenge and measured 2 days post-last dose of IMQ; assay type: functional, organism-based
How it was run: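 C57 mice given 5% imiquimod cream on the back once daily for 7 days; intragastric dosing 60 or 120 mg/kg once daily from day 3 to end, n = 6 per group. Dorsal skin phenotype assessed by imaging.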

Mus musculus [12] = experiment: Suppression of IMQ-induced psoriasis in C57 mouse assessed as reduction in spleen index at 120 mg/kg, ig administered once daily starting from day 3 post IMQ-challenge and measured 2 days post-last dose of IMQ; assay type: functional, organism-based
How it was run: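 IMQ-induced C57 mice (5% cream daily 7 days; i.g. daily from day 3 at the stated dose, n = 6). Spleen weighed per mouse at end of study.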

Homo sapiens [13] = species: Homo sapiens; experiment: Selectivity ratio of IC50 for human ACK1 to IC50 for human NIK

Sequence of Mitogen-activated protein kinase kinase kinase 14 (Mus musculus) (Q9WUL6 whole entry): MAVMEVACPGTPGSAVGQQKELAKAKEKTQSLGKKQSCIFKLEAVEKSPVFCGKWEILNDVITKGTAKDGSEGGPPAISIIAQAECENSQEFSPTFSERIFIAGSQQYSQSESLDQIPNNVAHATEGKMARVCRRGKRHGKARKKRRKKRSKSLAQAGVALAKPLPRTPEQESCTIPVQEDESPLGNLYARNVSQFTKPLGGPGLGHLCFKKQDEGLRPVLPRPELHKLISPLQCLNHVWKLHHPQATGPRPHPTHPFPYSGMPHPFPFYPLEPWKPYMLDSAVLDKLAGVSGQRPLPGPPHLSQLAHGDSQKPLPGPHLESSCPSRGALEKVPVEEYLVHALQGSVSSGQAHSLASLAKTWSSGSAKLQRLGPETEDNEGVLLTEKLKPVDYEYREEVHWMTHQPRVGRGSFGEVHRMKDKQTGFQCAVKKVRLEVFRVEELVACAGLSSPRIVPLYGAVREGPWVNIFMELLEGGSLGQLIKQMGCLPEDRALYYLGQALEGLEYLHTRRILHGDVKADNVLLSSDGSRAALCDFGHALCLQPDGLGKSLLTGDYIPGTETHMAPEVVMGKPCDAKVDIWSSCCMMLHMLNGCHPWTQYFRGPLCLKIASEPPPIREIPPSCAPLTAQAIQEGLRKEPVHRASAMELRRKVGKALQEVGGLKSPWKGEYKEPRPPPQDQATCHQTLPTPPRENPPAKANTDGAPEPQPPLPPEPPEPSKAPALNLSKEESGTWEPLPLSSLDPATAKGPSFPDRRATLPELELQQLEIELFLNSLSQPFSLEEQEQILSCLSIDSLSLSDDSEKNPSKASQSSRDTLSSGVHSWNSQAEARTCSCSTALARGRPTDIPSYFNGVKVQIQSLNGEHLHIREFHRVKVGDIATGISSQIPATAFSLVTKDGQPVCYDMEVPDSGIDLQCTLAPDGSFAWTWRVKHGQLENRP

CC(O)(C#Cc1ccc(N2CCOCC2)c(Nc2ncnc3[nH]ccc23)c1)c1nccs1 (racemic)
inhibition at 0.4 µM (T-cell): 36% | half-life [1]: 18 min | inhibition (Mus musculus [2]): Dose-dependent effect | inhibition [3]: Dose-dependent effect | Ratio IC50 (Homo sapiens [4]): 4 to 20 | microsomal CLint [5]: 43.3 µL/min/mg | half-life [6]: 83.4 min | inhibition in vivo at 120 mg/kg (Mus musculus [7]): 83% | inhibition [8]: Active | inhibition in vivo at 60 mg/kg (Mus musculus [9]): 55% | CLH [10]: 62.4 mL/min/kg | Activity (Mus musculus [11]): Active | inhibition (Mus musculus [12]): Active | Ratio IC50 (Homo sapiens [13]): 4 to 20
